Source: ChEMBL document CHEMBL4651341, “The discovery of a novel series of compounds with single-dose efficacy against juvenile and adult Schistosoma species” (PLoS Negl Trop Dis, 2021)
In brackets after ≈: the same amount, converted by molar mass.

Tests used:
Schistosoma mansoni [1] = test: Concentration required to kill 50% of 42 day old worms 5 days after drug treatment.; type: functional, organism-based; conditions: Puerto Rican, 120 h
How it was run: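 Adult S. mansoni were perfused from CD1 mice 6 weeks post-infection and washed. They were cultured 3 pairs per well in 1 mL DMEM with 2 mM glutamine, penicillin/streptomycin and 10% FCS […] at 37 °C, 5% CO2. Viability of individual worms was scored on day 5 (120 h).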

Schistosoma mansoni [2] = test: Concentration required to kill 50% of 21 day old worms 5 days after drug treatment.; type: functional, organism-based; conditions: Puerto Rican, 120 h
How it was run: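 Juvenile S. mansoni (Puerto Rican strain) were perfused from CD1 mice 3 weeks post-infection and washed. They were cultured 6–8 per well in 200 µL DMEM with 2 mM glutamine, penicillin/streptomycin and 10% FCS at 37 °C, 5% CO2. Viability of individual worms was scored on day 5 after dosing (120 h).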

[3] = Concentration required to kill 50% MRC-5 cells as detected by Alamar blue staining; type: toxicity, cell-based, MRC5; conditions: homo sapiens, read-out: TC50 (the source's name)
[4] = Solubility at 25 degC of compound (diluted from DMSO) in PBS at pH 7.4 determined after 24h (1h sonication, 22h shaking, 1h sonication) by LCMS/MS; type: physicochemical
[5] = Concentration required to kill 50% HepG2 cells as detected by MTT staining; type: toxicity, cell-based; conditions: homo sapiens, read-out: TC50 (the source's name)
[6] = Mean oral bioavailability in Swiss albino male mice at […] per compound (administered in a mixture of 5 compounds to 3 mice) assessed by LCMS/MS.; also: dose 2.5 mg/kg; type: ADME, organism-based; conditions: male, Swiss albino, mouse, in vivo, read-out: Bioavailability
[7] = Mean AUC inf in Swiss albino male mice at 1 mg/kg per compound (administered iv in a mixture of 5 compounds to 3 mice) assessed by LCMS/MS.; type: ADME, organism-based; conditions: mouse, in vivo; for AUC(0-inf): male, Swiss albino
How it was run: (§1)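 Male Swiss albino mice (~30 g), 3 per experiment, mostly dosed as mixtures of 5 compounds iv via the lateral tail vein. Vehicle: 10% DMSO/90% 50 mM Na2HPO4 with 0.5% Tween-80. Blood sampled at 5, 15, 30 min and 1, 2, 4, 8, 24 h. Plasma stored at −20 °C and quantified by LC-MS after acetonitrile precipitation.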

[8] = Mean observed clearance in Swiss albino male mice at 1 mg/kg per compound (administered iv in a mixture of 5 compounds to 3 mice) assessed by LCMS/MS.; type: ADME, organism-based; conditions: mouse, in vivo; how it was run: as §1
[9] = Mean volume of distribution at steady state in Swiss albino male mice at 1 mg/kg per compound (administered iv in a mixture of 5 compounds to 3 mice) assessed by LCMS/MS.; type: ADME, organism-based; conditions: mouse, in vivo, read-out: Volume
How it was run: (§2)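 Male Swiss albino mice (~30 g), 3 per experiment, mostly dosed as mixtures of 5 compounds iv via the lateral tail vein. Vehicle: 10% DMSO/90% 50 mM Na2HPO4 with 0.5% Tween-80. Plasma stored at −20 °C and quantified by LC-MS after acetonitrile precipitation.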

[10] = Mean half-life in Swiss albino male mice at 1 mg/kg per compound (administered iv in a mixture of 5 compounds to 3 mice) assessed by LCMS/MS.; type: ADME, organism-based; conditions: mouse, in vivo; how it was run: as §2
[11] = Mean plasma concentration at 24h in Swiss albino male mice at […] per compound (administered orally in a mixture of 5 compounds to 3 mice) assessed by LCMS/MS.; type: ADME, organism-based; conditions: mouse, po
[12] = Mean plasma concentration at 4h in Swiss albino male mice at […] per compound (administered orally in a mixture of 5 compounds to 3 mice) assessed by LCMS/MS.; type: ADME, organism-based; conditions: mouse, po
[13] = Mean time to peak plasma concentration in Swiss albino male mice at […] per compound (administered orally in a mixture of 5 compounds to 3 mice) assessed by LCMS/MS.; type: ADME, organism-based; conditions: mouse, po
[14] = Plasma protein binding determined at 10uM by LC-MS/MS.; type: ADME, cell-free; conditions: mouse
How it was run: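 Equilibrium dialysis of plasma spiked at 10 µM (0.1% DMSO) against PBS pH 7.4, 6 h at 37 °C, duplicates. Both chambers analysed by LC-MS/MS after acetonitrile precipitation. % free = buffer/plasma area ratio; recovery also calculated.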

[15] = Partition coefficient of compound between n-octanol and PBS (pH7.4); type: physicochemical; conditions: octanol/water, pH 7.4
How it was run: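 Shake-flask method using octanol and PBS pH 7.4, each pre-saturated with the other. Compound was shaken 2 h at 850 rpm, 25 °C, then the phases were separated by centrifugation and both layers diluted and analysed by LC-MS/MS. LogD = log(octanol AUC × relative dilution / buffer AUC).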

[16] = Percentage of parent compound remaining after incubation for 30 minutes with cyropreserved mouse hepatocytes at a concentration of 1uM compound and […], determined by LCMS; type: ADME, tissue-based, Hepatocyte; conditions: cryopreserved mouse hepatocytes, read-out: Stability
How it was run: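 Compound was incubated at 1 µM final (2 µM working solution mixed 1:1 with hepatocyte suspension) in supplemented KHB pH 7.4. Conditions: 37 °C, 5% CO2, gentle mixing, duplicates. Reaction quenched with ice-cold acetonitrile containing standard; analysed by LC-MS/MS. % remaining = AUC at t / AUC at T0.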

[17] = male, Swiss albino, read-out: Clearance (converted)

| Compound | EC50 (Schistosoma mansoni [1]) [nM] | EC50 (Schistosoma mansoni [2]) [nM] | CC50 [3] [µM] | solubility kinetic at 24 h [4] [µM] | CC50 [5] [µM] | bioavailability [6] [%] | AUC(0-inf) [7] [ng·h/mL] | clearance [8, 17] [mL/min/kg] | Vd [9] [L/kg] | half-life [10] [min] | concentration at 24 h [11] [ng/mL] | concentration at 4 h [12] [ng/mL] | Tmax [13] [min] | Binding [14] [%] | Lipophilicity [15] | remaining at 0.5 h, 1 µM [16] [%] | AUC [7] [µg·h/mL] | clearance [8] [mL/min/kg] |
| --- | --- | --- | --- | --- | --- | --- | --- | --- | --- | --- | --- | --- | --- | --- | --- | --- | --- | --- |
| CCOc1cccc(-c2cn3c(-c4ccc(OC)cc4)cnc3cn2)c1 | 12100 | 11000 | 37.7 | – | – | – | – | – | – | – | – | – | – | – | – | – | – | – |
| Cc1nc2cnc(-c3cccc(C(C)C)c3)cn2c1-c1ccc(O)cc1 | < 430 | < 421 | > 50 | 1.19 (≈ 0.409 µg/mL) | > 11.5 | – | – | – | – | – | – | – | – | – | – | – | – | – |
| CC(C)c1cccc(-c2cn3c(-c4ccc(O)c(F)c4)cnc3cn2)c1 | 823 | 1320 | > 50 | – | > 30 | – | – | – | – | – | – | – | – | – | – | – | – | – |
| Cc1nc2cnc(-c3cccc(C(F)(F)F)c3)cn2c1-c1c(F)cc(O)cc1F | – | 172 | – | 1.73 (≈ 0.701 µg/mL) | 8.4 | 4 | 99.6 | 86 | 1.8 | 27.5 | 0.1 | 2.67 | 15 | 99.88 | 3.81 = | 42.3 | – | – |
| COc1ccc(-c2cnc3cnc(-c4cccc(OC(C)C)c4)cn23)cc1OC | 5560 | 9510 | 28.7 | – | – | – | – | – | – | – | – | – | – | – | – | – | – | – |
| Oc1ccc(-c2cnn3ccc(-c4cccc(C(F)(F)F)c4)cc23)c(F)c1 | – | 2650 | – | 1.42 (≈ 0.529 µg/mL) | – | 0 | 52.7 | 158 | 2.85 | 25 | 0.1 | 0.1 | 15 | 100 | 4.27 = | 50.9 | – | – |
| CC(C)c1cccc(-c2cn3c(-c4ccc(O)cc4F)cnc3cn2)c1 | 262 | 636 | 11.1 | 1.23 (≈ 0.427 µg/mL) | > 11.1 | – | – | – | – | – | – | – | – | – | – | – | – | – |
| CCc1nc2cnc(-c3cccc(C(F)(F)F)c3)cn2c1-c1ccc(OC)c(O)c1 | < 133 | 82.9 | > 50 | 0.672 (≈ 0.278 µg/mL) | > 30 | – | – | – | – | – | – | – | – | – | 3.97 = | – | – | – |
| CCc1cccc(-c2cn3c(-c4ccc(OC)c(OC)c4)cnc3cn2)c1 | 1060 | 2790 | 29.9 | – | – | – | – | – | – | – | – | – | – | – | – | – | – | – |
| COc1cc(-c2cnc3cnc(-c4cccc(C(C)C)c4)cn23)ccc1O | 1410 | 1630 | > 50 | – | 26 | – | – | – | – | – | – | – | – | – | 4.75 = | – | – | – |
| Oc1ccc(-c2cnc3ccc(-c4cccc(C(F)(F)F)c4)nn23)c(F)c1 | > 25000 | > 25000 | > 50 | – | – | – | – | – | – | – | – | – | – | – | – | – | – | – |
| COc1ccc(-c2c(C(F)(F)F)nc3cnc(-c4cccc(C(F)(F)C(F)(F)F)c4)cn23)cc1O | 21 | < 10.6 | – | 1.05 (≈ 0.529 µg/mL) | > 11.1 | 9.77 | – | – | 4.94 | 127 | 0.1 | 8.54 | 15 | 99.98 | 4.65 = | 75.3 | 0.153 | 54.3 |
| COc1ccc(-c2nnc3ccc(-c4cccc(C(C)C)c4)cn23)cc1 | – | 24200 | 40.8 | – | – | – | – | – | – | – | – | – | – | – | 4.71 = | – | – | – |
| CC(C)c1nc2cnc(-c3cccc(C(F)(F)F)c3)cn2c1-c1ccc(OP(=O)(O)O)cc1F | < 48.8 | 127 | – | 204 (≈ 101 µg/mL) | 9.2 | 5.44 | 131 | 69 | 1.26 | 31.7 | 0.1 | 5.46 | 15 | 96.805 | 0.075 = | 39.6 | – | – |
| COc1ccc(-c2cnc3cnc(-c4cccc(C(C)C)c4)cn23)cc1 | 1850 | 2430 | 9.04 | – | – | – | – | – | – | – | – | – | – | – | 5.36 = | – | – | – |
| COc1ccc(-c2c(C)nn3cnc(-c4cccc(C(F)(F)F)c4)cc23)cc1O | – | 785 | – | 29.8 (≈ 11.9 µg/mL) | – | – | 43.2 | 195 | 3.18 | 14.4 | 0.1 | 0.1 | – | 99.935 | 3.73 = | 45.1 | – | – |
| Cc1nc2cnc(-c3cccc(C(F)(F)F)c3)cn2c1-c1ccc(O)cc1F | 290 | < 614 | 18.7 | 3.49 (≈ 1.35 µg/mL) | – | – | – | – | – | – | – | – | – | – | – | 31.5 | – | – |
| COc1ccc(-c2cnc3cnc(-c4cccc(Cl)c4)cn23)cc1 | 12200 | 13100 | > 50 | – | – | – | – | – | – | – | – | – | – | – | – | – | – | – |
| COc1ccc(-c2cnc3ccc(-c4cccc(C(C)C)c4)nn23)cc1O | 5590 | 8260 | 11.3 | – | 9.24 | – | – | – | – | – | – | – | – | – | – | – | – | – |
| COc1ccc(-c2cnc3cnc(-c4cccc(OC(C)C)c4)cn23)c(OC)c1 | 12700 | 12500 | > 48.9 | – | – | – | – | – | – | – | – | – | – | – | – | – | – | – |
| COc1ccc(-c2c(C(C)C)nc3cnc(-c4cccc(C(F)(F)F)c4)cn23)cc1OP(=O)(O)O | – | 241 | – | 209 (≈ 106 µg/mL) | 19.2 | – | 25 | 345 | 4.06 | 22.6 | 0.1 | 0.1 | – | 96.79 | 0.09 = | 51.1 | – | – |
